Published values gathered from unrelated publications.
≈ marks a conversion by molar mass, not a printed value.

Compound | tested on | assay | test system | setting | quantity | result
O=[N+]([O-])NC(=S)NN=Cc1ccc(Br)cc1 | Leishmania major | parasite growth, MTT | – | 72 h, promastigote | IC50 | 433 µM
C#Cc1ccc(O)c(C=NNC(=O)c2ccc(Br)cc2Br)c1 | Aspergillus fumigatus | microbial growth | – | 48 h, pH 6.5 | MIC80 | 2 µg/mL (≈ 4.74 µM)
N.N.[Cl][Pt][Cl] | SU-DHL-6 | cell growth or viability, ATP luminescence | – | 10 µM, 72 h | inhibition | 100%
N#C[Se]CCCCOc1ccc2c(-c3ccccc3)cc(=O)oc2c1 | HeLa | cell growth or viability, SRB | – | – | GI50 | 23 µM
C[S+]([O-])CCCCN=C=S (stereo not drawn) | HDFa | cell growth or viability, MTT | – | 24 h | IC50 | 49.8 µM
O=[N+]([O-])NC(=S)NN=Cc1ccc(F)cc1 | Leishmania major | parasite growth | J774.A1 | 72 h, intracellular, amastigote | IC50 | 76.4 µM
CC[C@H](C)[C@H](NC(=O)[C@@H]1CCCN1C(=O)[C@H](CCC(=O)O)NC(=O)[C@H](CC(C)C)NC(=O)[C@@H](N)C(C)C)C(=O)N[C@@H](CC(C)C)C(=O)N[C@@H](Cc1c[nH]cn1)C(=O)N[C@@H](CO)C(=O)N[C@H](C(=O)O)[C@@H](C)OP(=O)(O)O | HeLa | cell growth or viability, MTT | – | 72 h | IC50 | 0.82 µM
C#Cc1ccc(O)c(C=NNC(=O)c2ccc(COC)cc2)c1 | Aspergillus fumigatus | microbial growth | – | 48 h, pH 6.5 | MIC80 | 1 µg/mL (≈ 3.24 µM)
Cc1ccc(C=NNC(=S)N[N+](=O)[O-])cc1 | Leishmania major | parasite growth, MTT | – | 72 h, promastigote | IC50 | 346 µM
Nc1ccn([C@@H]2O[C@H](COCc3ccccc3)[C@@H](OCc3ccccc3)[C@H](OCc3ccccc3)[C@H]2I)c(=O)n1 | Japanese encephalitis virus | viral replication, inhibitor, ELISA | Vero | – | IC50 | > 20 µM
N#C[Se]Cc1cc(=O)oc2cc(O)ccc12 | HeLa | cell growth or viability, SRB | – | – | GI50 | 20 µM
C#Cc1cccc(C=NNC(=O)c2ccc(Br)cc2)c1O | Aspergillus fumigatus | microbial growth | – | 48 h, pH 6.5 | MIC80 | 4 µg/mL (≈ 11.7 µM)
O=c1[nH]c(=O)n([C@@H]2O[C@H](COCc3ccccc3)[C@@H](OCc3ccccc3)[C@H](OCc3ccccc3)[C@H]2I)cc1F | Japanese encephalitis virus | viral replication, inhibitor, ELISA | Vero | – | IC50 | 4.98 µM
C#Cc1cccc(O)c1C=NNC(=O)c1ccc(COC)cc1 | Aspergillus fumigatus | microbial growth | – | 48 h, pH 6.5 | MIC80 | > 16 µg/mL
CN[C@H](CC(C)C)C(=O)N[C@H]1C(=O)N[C@@H](CC(N)=O)C(=O)N[C@H]2C(=O)N[C@H]3C(=O)N[C@H](C(=O)N[C@H](C(=O)O)c4cc(O)cc(O)c4-c4cc3ccc4O)[C@H](O)c3ccc(c(Cl)c3)Oc3cc2cc(c3O[C@@H]2O[C@H](CO)[C@@H](O)[C@H](O)[C@H]2O[C@H]2C[C@](C)(N)[C@H](O)[C@H](C)O2)Oc2ccc(cc2Cl)[C@H]1O | Enterococcus faecalis | microbial growth | VRE | drug-resistant strain | MIC | 64 µg/mL (≈ 44.2 µM)
